Source: ChEMBL document CHEMBL1138063, “Imidazole-dioxolane compounds as isozyme-selective heme oxygenase inhibitors” (J Med Chem, 2006)

Key:
[1] = Inhibition of rat liver CYP3A1/3A2; assay type: ADME, tissue-based
In short: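 CYP3A1/3A2 in rat liver microsomes, measured as erythromycin N-demethylase activity by spectrophotometric formaldehyde determination. Remaining activity was taken as % of control across inhibitor concentrations. IC50 came from a sigmoidal nonlinear regression, with two or three replicate curves.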

Cytochrome P450 2E1 = Cytochrome P450 2E1 (Rattus norvegicus, UniProt P05182); assay: Inhibition of rat liver CYP2E1; assay type: ADME, tissue-based
Cytochrome P450 2E1, sequence (P05182 whole entry): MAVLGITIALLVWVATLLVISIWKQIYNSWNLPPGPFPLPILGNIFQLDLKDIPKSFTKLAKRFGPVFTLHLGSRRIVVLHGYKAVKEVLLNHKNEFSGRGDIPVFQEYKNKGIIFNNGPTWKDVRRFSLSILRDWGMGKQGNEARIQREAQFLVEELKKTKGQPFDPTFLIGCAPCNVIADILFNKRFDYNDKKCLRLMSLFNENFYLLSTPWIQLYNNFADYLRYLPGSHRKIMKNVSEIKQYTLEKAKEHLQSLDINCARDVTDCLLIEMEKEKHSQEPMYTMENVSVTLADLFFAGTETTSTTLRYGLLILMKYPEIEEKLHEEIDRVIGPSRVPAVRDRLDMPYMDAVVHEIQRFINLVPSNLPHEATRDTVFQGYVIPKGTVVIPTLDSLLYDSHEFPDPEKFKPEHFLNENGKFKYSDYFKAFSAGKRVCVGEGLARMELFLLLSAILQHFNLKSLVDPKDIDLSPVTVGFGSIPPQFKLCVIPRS
In short: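 Rat liver microsomal CYP2E1 activity was read as p-nitrophenol hydroxylation, by spectrophotometric measurement of 4-nitrocatechol. Activity at several inhibitor concentrations (HCl salts) was expressed as percent of control. IC50 came from a nonlinear sigmoidal dose-response fit of each of two or three replicate curves.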

Nitric oxide synthase 1 = Nitric oxide synthase 1 (Rattus norvegicus, UniProt P29476); assay: Inhibition of rat brain nNOS
Nitric oxide synthase 1, sequence (P29476 whole entry): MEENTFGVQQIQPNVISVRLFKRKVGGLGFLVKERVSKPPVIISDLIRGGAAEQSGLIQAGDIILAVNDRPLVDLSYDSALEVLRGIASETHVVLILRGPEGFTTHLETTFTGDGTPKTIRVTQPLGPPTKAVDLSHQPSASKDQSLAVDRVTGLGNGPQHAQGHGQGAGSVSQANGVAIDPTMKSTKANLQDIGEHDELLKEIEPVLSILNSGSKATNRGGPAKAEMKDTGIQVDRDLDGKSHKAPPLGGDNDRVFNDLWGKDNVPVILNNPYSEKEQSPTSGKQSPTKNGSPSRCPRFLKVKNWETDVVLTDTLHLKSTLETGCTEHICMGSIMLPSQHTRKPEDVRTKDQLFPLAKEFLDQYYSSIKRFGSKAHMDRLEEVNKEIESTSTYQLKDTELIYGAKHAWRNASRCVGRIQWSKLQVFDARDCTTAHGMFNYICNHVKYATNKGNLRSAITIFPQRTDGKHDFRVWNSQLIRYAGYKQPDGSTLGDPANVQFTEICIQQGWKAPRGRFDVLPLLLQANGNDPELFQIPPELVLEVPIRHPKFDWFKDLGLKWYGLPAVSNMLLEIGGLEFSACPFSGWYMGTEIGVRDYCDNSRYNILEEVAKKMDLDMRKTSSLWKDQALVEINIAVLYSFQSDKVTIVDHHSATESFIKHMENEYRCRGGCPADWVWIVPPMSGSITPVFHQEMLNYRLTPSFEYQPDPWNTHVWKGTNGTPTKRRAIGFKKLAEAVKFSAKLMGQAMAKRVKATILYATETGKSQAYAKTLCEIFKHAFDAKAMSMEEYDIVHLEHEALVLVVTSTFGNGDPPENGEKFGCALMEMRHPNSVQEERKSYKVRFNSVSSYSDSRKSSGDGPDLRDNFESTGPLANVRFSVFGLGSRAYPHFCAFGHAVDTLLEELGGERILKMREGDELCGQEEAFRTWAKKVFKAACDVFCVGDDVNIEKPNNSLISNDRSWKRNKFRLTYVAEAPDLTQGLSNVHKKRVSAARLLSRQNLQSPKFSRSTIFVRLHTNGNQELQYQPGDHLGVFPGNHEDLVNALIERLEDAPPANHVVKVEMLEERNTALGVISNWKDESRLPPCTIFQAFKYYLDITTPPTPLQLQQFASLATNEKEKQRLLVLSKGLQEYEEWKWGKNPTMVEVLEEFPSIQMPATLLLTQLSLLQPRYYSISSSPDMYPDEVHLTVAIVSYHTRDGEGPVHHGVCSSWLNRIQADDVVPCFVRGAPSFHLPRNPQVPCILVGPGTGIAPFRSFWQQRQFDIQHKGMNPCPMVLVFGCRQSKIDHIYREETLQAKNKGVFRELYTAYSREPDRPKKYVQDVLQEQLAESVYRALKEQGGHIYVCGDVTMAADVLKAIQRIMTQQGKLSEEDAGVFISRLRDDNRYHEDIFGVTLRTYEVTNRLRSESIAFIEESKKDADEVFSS
In short: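 nNOS in rat brain cytosolic fraction, read as conversion of 14C-L-arginine to 14C-L-citrulline. Activity at several inhibitor concentrations was expressed as % of the uninhibited control. IC50 came from a nonlinear sigmoidal dose–response fit, with two or three replicate curves per compound.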

Heme oxygenase 2 [2] = target: T1, Heme oxygenase 2 (Rattus norvegicus, UniProt P23711); assay: Inhibition of Sprague-Dawley rat brain HO2
T1 sequence (P23711 whole entry): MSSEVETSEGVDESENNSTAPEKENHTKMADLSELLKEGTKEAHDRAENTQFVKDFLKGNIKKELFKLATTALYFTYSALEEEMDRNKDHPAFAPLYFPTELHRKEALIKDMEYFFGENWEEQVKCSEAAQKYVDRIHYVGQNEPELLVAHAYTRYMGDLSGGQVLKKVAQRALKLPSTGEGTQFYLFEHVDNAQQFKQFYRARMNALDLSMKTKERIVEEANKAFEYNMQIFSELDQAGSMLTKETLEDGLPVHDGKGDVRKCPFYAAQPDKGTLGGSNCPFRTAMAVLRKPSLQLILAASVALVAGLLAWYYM
In short: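 HO-2 source: Sprague-Dawley rat brain microsomes prepared by differential centrifugation. Compound (HCl salt) at 0.1–100 µM final was preincubated 10 min at 37 °C with 50 µM methemalbumin and 1 mg/mL protein in 100 mM phosphate pH 7.4. NADPH (1 mM final) was added and the mix incubated 15 min at 37 °C, then frozen on dry ice. CO was measured by GC, minus no-NADPH blanks. IC50 from sigmoidal fits, 2–3 replicate curves.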

Heme oxygenase 1 = target: T2, Heme oxygenase 1 (Homo sapiens, UniProt P09601); assay: Inhibition of human spleen HO1
T2 sequence (P09601 whole entry): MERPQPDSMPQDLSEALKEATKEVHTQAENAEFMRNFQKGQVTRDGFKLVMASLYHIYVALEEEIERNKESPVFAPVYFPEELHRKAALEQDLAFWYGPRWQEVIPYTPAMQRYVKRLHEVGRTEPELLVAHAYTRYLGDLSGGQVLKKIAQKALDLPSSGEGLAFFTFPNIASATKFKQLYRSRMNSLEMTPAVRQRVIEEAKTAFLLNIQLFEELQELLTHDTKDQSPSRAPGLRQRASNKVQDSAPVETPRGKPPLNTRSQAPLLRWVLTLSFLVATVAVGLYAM
In short: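 HO-1 in human spleen microsomes. Heme was given as 50 µM methemalbumin in 100 mM phosphate buffer (pH 7.4) with 1 mg/mL protein. Inhibitor (0.1–100 µM final) was preincubated 10 min at 37 °C, then 1 mM NADPH was added for 15 min at 37 °C. Blanks lacking NADPH were subtracted. Reactions were stopped on dry ice and CO was measured by GC. IC50 came from sigmoidal fits of % control, from 2–3 replicate curves.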

Heme oxygenase 2 [3] = target: T1, Heme oxygenase 2; assay: Inhibition of rat liver HO2
In short: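 HO-2 source: rat liver microsomes. Heme was presented as methemalbumin (50 µM) with 1 mg/mL protein in 100 mM phosphate pH 7.4. Compound (HCl salt) was preincubated 10 min at 37 °C, then NADPH (1 mM final) was added for 15 min at 37 °C. CO was measured by GC, minus no-NADPH blanks. IC50 from sigmoidal fits of replicate curves.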

[4] = target: Soluble guanylate cyclase (Rattus norvegicus); assay: Inhibition of rat lung sGC

Compound | IC50 [1] [µM] | IC50 (Cytochrome P450 2E1) [µM] | IC50 (Nitric oxide synthase 1) [µM] | IC50 (Heme oxygenase 2 [2]) [µM] | IC50 (Heme oxygenase 1) [µM] | IC50 (Heme oxygenase 2 [3]) [µM] | IC50 [4] [µM]
C[C@H]1CO[C@@](CCc2ccc(Cl)cc2)(Cn2ccnc2)O1 | 8 | 6 | 773 | – | – | – | –
C[C@H]1CO[C@](CCc2ccc(Cl)cc2)(Cn2ccnc2)O1 | 10 | 20 | > 500 | > 100 | – | – | –
C[C@@H]1CO[C@@](CCc2ccc(Cl)cc2)(Cn2ccnc2)O1 | 3.2 | 3.6 | 362 | – | 1.5 | 532 | –
Clc1ccc(CCC2(Cn3ccnc3)SCCS2)cc1 | 5.9 | – | 34 | – | – | – | –
Clc1ccc(CCC2(Cn3ccnc3)OCCO2)cc1 | – | 5 | 182 | > 100 | – | – | > 1000
C[C@@H]1CO[C@](CCc2ccc(Cl)cc2)(Cn2ccnc2)O1 | 7 | 30 | > 500 | > 100 | – | – | –
